Data reported in ChEMBL document CHEMBL1148187, “Modified taxols, 9. Synthesis and biological evaluation of 7-substituted photoaffinity analogues of taxol” (J Nat Prod, 1993).
Activity calls are given as the source filed them. No cut-off for these calls is given here.

Columns and labels:
[1] = Inhibition of bovine brain tubulin depolymerization after 20 mins by turbidimetry; design: species or system Bos taurus
Procedure, shortened: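 Purified bovine brain tubulin 10 μM (1.0 mg/ml) in 1.0 M monosodium glutamate (pH 6.6), 50 μM GTP, 4% DMSO, with varying analogue concentrations. Temperature jump 0 to 37°, held about 20 min, then reverse jump to 0°. Maximum depolymerization rate read as fall in A350 or A420. IC50 interpolated; at least three independent determinations.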

Bos taurus [2] = species: Bos taurus; assay: Induction of bovine brain tubulin polymerization at 40 uM by turbidimetry in presence of 4-morpholine-ethanesulfonate
Procedure, shortened: (§1)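 Low ionic strength turbidimetry at 350 or 420 nm: 10 μM purified bovine brain tubulin in 0.1 M 4-morpholine-ethanesulfonate (pH 6.9), 0.5 mM MgCl2, 100 μM GTP, 4% DMSO. Baseline at 0°, then temperature stepped to 15° and 37°.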

Bos taurus [3] = species: Bos taurus; assay: Induction of bovine brain tubulin depolymerization at 10 uM by turbidimetry in presence of glutamate
Procedure, shortened: (§2)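 Turbidimetry at 350 or 420 nm of 10 μM purified bovine brain tubulin in 1.0 M monosodium glutamate (pH 6.6), 50 μM GTP, 4% DMSO. Baseline at 0°, then stepped temperatures: 15°, 37°, then down to 10° and 0° to follow depolymerization.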

Bos taurus [4] = species: Bos taurus; assay: Induction of bovine brain tubulin polymerization at 10 uM at 0 degC by turbidimetry at lower temperature in presence of glutamate; conditions: in the assay text read “at 15 degC” for “at 0 degC”; procedure, shortened: as §2
Bos taurus [5] = species: Bos taurus; assay: Induction of bovine brain tubulin polymerization at 10 uM by turbidimetry at 37 degC in presence of 4-morpholine-ethanesulfonate; procedure, shortened: as §1
Bos taurus [6] = species: Bos taurus; assay: Induction of bovine brain tubulin polymerization at 10 uM by turbidimetry at 15 degC in presence of 4-morpholine-ethanesulfonate
Procedure, shortened: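 Purified bovine brain tubulin at 10 μM (1.0 mg/ml) in 0.1 M 4-morpholine-ethanesulfonate (pH 6.9) with 0.5 mM MgCl2, 100 μM GTP, 4% (v/v) DMSO, and agent at 10 μM. Baseline was read at 0°, the controller was then set to 15°, and later temperature steps followed. Polymerization was followed by turbidity at 350 or 420 nm.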

SMILES: CC(=O)O[C@H]1C(=O)[C@]2(C)[C@@H](OC(=O)c3ccccc3)C[C@H]3OC[C@@]3(OC(C)=O)[C@H]2[C@H](OC(=O)c2ccccc2)[C@]2(O)C[C@H](OC(=O)[C@H](O)[C@@H](NC(=O)c3ccccc3)c3ccccc3)C(C)=C1C2(C)C [PACLITAXEL C7 BENZOIC ACID ESTER]
- IC50 [1]: 0.65 µM
- Activity (Bos taurus [2]): inactive

SMILES: CC(=O)O[C@H]1C(=O)[C@@]2(C)[C@H]([C@H](OC(=O)c3ccccc3)[C@]3(O)C[C@H](OC(=O)[C@H](O)[C@@H](NC(=O)c4ccccc4)c4ccccc4)C(C)=C1C3(C)C)[C@]1(OC(C)=O)CO[C@@H]1C[C@@H]2O [PACLITAXEL]
- IC50 [1]: 0.42 µM
- Activity (Bos taurus [3]): < 50%
- Activity (Bos taurus [4]): Active
- Activity (Bos taurus [5]): Active
- Activity (Bos taurus [6]): inactive
